Source: ChEMBL document CHEMBL4837232, “Synthesis, in vitro antiprotozoal activity, molecular docking and molecular dynamics studies of some new monocationic guanidinobenzimidazoles” (Eur J Med Chem, 2021)
In brackets after ≈: the same amount, converted by molar mass.

What was measured:
Plasmodium falciparum = experiment: Antiplasmodial activity against bloodstream form of Plasmodium falciparum NF54 […] assessed as reduction in [3H]-hypoxanthine incorporation pretreated for 48 hrs followed by [3H]-hypoxanthine addition measured after 24 hrs by liquid scintillation counting method; assay type: functional, organism-based
[1] = test system: Trypanosoma brucei rhodesiense; experiment: Antitrypanosomal activity against bloodstream form of Trypanosoma brucei rhodesiense STIB900 incubated for 70 hrs by resazurin dye-based fluorometric analysis; assay type: functional, organism-based; details: STIB900, 70 h
L6 = experiment: Cytotoxicity against rat L6 cells assessed as reduction in cell viability incubated for 70 hrs by resazurin dye based fluorescence assay; details: L6, 70 h
In short: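 Uses cultured L-6 rat skeletal myoblasts with an Alamar Blue viability read-out, run per an earlier protocol. The IC50 is the mean of at least two independent experiments, with individual values within a factor of two.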

Trypanosoma cruzi = experiment: Antitrypanosomal activity against Trypanosoma cruzi Tulahuen C4 strain amastigotes infected in rat L6 cells measured after 96 hrs by inverted microscopy analysis; assay type: functional, organism-based; details: Tulahuen C4, L6, 96 h
Leishmania donovani = experiment: Antileishmanial activity against Leishmania donovani MHOM/ET/67/L82 amastigotes measured after 70 hrs by resazurin dye based fluorometric analysis; assay type: functional, organism-based; details: MHOM/ET/67/L82, 70 h
[2] = Selectivity index, ratio of IC50 for cytotoxicity against rat L6 cells to IC50 for antitrypanosomal activity against bloodstream form of Trypanosoma brucei rhodesiense STIB900; assay type: toxicity, cell-based; details: read-out: Ratio IC50
In short: (§1)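 Each index is the L6-cell IC50 divided by the IC50 for the given parasite. Each IC50 is the mean of at least two independent experiments, agreeing within a factor of two.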

[3] = Selectivity index, ratio of IC50 for cytotoxicity against rat L6 cells to IC50 for antileishmanial activity against Leishmania donovani MHOM/ET/67/L82 amastigotes; assay type: toxicity, cell-based; details: read-out: Ratio IC50; in short: as §1
[4] = Selectivity index, ratio of IC50 for cytotoxicity against rat L6 cells to IC50 for antitrypanosomal activity against Trypanosoma cruzi Tulahuen C4 strain amastigotes infected in rat L6 cell; assay type: toxicity, cell-based; details: read-out: Ratio IC50; in short: as §1
[5] = Selectivity index, ratio of IC50 for cytotoxicity against rat L6 cells to IC50 for antiplasmodial activity against bloodstream form of Plasmodium falciparum NF54; assay type: toxicity, cell-based; details: read-out: Ratio IC50; in short: as §1

| SMILES | IC50 (Plasmodium falciparum) | IC50 [1] | IC50 (L6) | IC50 (Trypanosoma cruzi) | IC50 (Leishmania donovani) | selectivity ratio [2] | selectivity ratio [3] | selectivity ratio [4] | selectivity ratio [5] |
| --- | --- | --- | --- | --- | --- | --- | --- | --- | --- |
| COc1ccc(-c2nc3cc(NC(=N)N)ccc3[nH]2)cc1OC | 0.153 µg/mL (≈ 0.491 µM) | 23.8 µg/mL (≈ 76.4 µM) | 78 µg/mL (≈ 251 µM) | > 100 µg/mL | 97.8 µg/mL (≈ 314 µM) | – | – | – | – |
| N=C(N)Nc1ccc2[nH]c(-c3ccc(-c4cccs4)s3)nc2c1 | 0.19 µg/mL (≈ 0.56 µM) | 11.8 µg/mL (≈ 34.8 µM) | 49.9 µg/mL (≈ 147 µM) | 46.1 µg/mL (≈ 136 µM) | 37.7 µg/mL (≈ 111 µM) | – | – | – | – |
| N=C(N)Nc1ccc2[nH]c(-c3ccc(-c4ccccc4)cc3)nc2c1 | 0.018 µg/mL (≈ 0.055 µM) | 21.5 µg/mL (≈ 65.7 µM) | 46.2 µg/mL (≈ 141 µM) | 54.3 µg/mL (≈ 166 µM) | 52.5 µg/mL (≈ 161 µM) | 2 | 0.8 | 0.8 | 2360 |
| N=C(N)Nc1ccc2[nH]c(-c3ccc(Oc4ccccc4)cc3)nc2c1 | 1.87 µg/mL (≈ 5.45 µM) | 16.1 µg/mL (≈ 46.9 µM) | 51.6 µg/mL (≈ 150 µM) | 49.5 µg/mL (≈ 144 µM) | > 100 µg/mL | – | – | – | – |
| N=C(N)Nc1ccc2[nH]c(-c3cc(-c4ccc(Cl)cc4)on3)nc2c1 | 1.14 µg/mL (≈ 3.23 µM) | 5.62 µg/mL (≈ 15.9 µM) | 46.8 µg/mL (≈ 133 µM) | 21.7 µg/mL (≈ 61.5 µM) | 7.7 µg/mL (≈ 21.8 µM) | – | – | – | – |
| N=C(N)Nc1ccc2[nH]c(-c3cccc4ccccc34)nc2c1 | 1.41 µg/mL (≈ 4.68 µM) | 11.8 µg/mL (≈ 39.2 µM) | 48.9 µg/mL (≈ 162 µM) | 63.6 µg/mL (≈ 211 µM) | > 100 µg/mL | – | – | – | – |
| COc1ccc(Oc2ccc(-c3nc4cc(NC(=N)N)ccc4[nH]3)cc2)cc1OC | 0.052 µg/mL (≈ 0.129 µM) | 12.5 µg/mL (≈ 31 µM) | > 100 µg/mL | 58.6 µg/mL (≈ 145 µM) | 58 µg/mL (≈ 144 µM) | > 8 | > 2 | > 2 | > 1920 |
| N=C(N)Nc1ccc2[nH]c(-c3ccc(F)c(F)c3)nc2c1 | 2.67 µg/mL (≈ 9.29 µM) | 6.04 µg/mL (≈ 21 µM) | > 100 µg/mL | 67 µg/mL (≈ 233 µM) | > 100 µg/mL | – | – | – | – |
| N=C(N)Nc1ccc2[nH]c(-c3ccc(C(=O)O)cc3)nc2c1 | 37.2 µg/mL (≈ 126 µM) | 72.1 µg/mL (≈ 244 µM) | > 100 µg/mL | 59.1 µg/mL (≈ 200 µM) | > 100 µg/mL | – | – | – | – |
| N=C(N)Nc1ccc2[nH]c(-c3ccc(-c4ccccc4)s3)nc2c1 | 0.279 µg/mL (≈ 0.837 µM) | 16 µg/mL (≈ 48 µM) | 48.4 µg/mL (≈ 145 µM) | 36.5 µg/mL (≈ 109 µM) | 44 µg/mL (≈ 132 µM) | – | – | – | – |
| N#Cc1ccc(-c2nc3cc(NC(=N)N)ccc3[nH]2)cc1 | 1.17 µg/mL (≈ 4.23 µM) | 18.2 µg/mL (≈ 65.9 µM) | > 100 µg/mL | 89.5 µg/mL (≈ 324 µM) | > 100 µg/mL | – | – | – | – |
| N=C(N)Nc1ccc2[nH]c(-c3csc4ccccc34)nc2c1 | 0.57 µg/mL (≈ 1.85 µM) | 12.1 µg/mL (≈ 39.4 µM) | 40 µg/mL (≈ 130 µM) | 53.1 µg/mL (≈ 173 µM) | 58.6 µg/mL (≈ 191 µM) | – | – | – | – |
| N=C(N)Nc1ccc2[nH]c(-c3ccc(OCc4ccccc4)cc3)nc2c1 | 0.226 µg/mL (≈ 0.632 µM) | 13.6 µg/mL (≈ 38.1 µM) | 43.2 µg/mL (≈ 121 µM) | 38 µg/mL (≈ 106 µM) | > 100 µg/mL | – | – | – | – |
| N=C(N)Nc1ccc2[nH]c(-c3cccc4cnccc34)nc2c1 | 2.72 µg/mL (≈ 9 µM) | 3.8 µg/mL (≈ 12.6 µM) | 44.6 µg/mL (≈ 148 µM) | 8.57 µg/mL (≈ 28.3 µM) | 46.3 µg/mL (≈ 153 µM) | – | – | – | – |
| Cc1ccc(-c2nc3cc(NC(=N)N)ccc3[nH]2)c(C)c1 | 6.26 µg/mL (≈ 22.4 µM) | 40.8 µg/mL (≈ 146 µM) | 97.8 µg/mL (≈ 350 µM) | > 100 µg/mL | > 100 µg/mL | – | – | – | – |
| N=C(N)Nc1ccc2[nH]c(-c3ccc(Cl)cc3)nc2c1 | 1.89 µg/mL (≈ 6.61 µM) | 29.5 µg/mL (≈ 103 µM) | 71.1 µg/mL (≈ 249 µM) | 90.5 µg/mL (≈ 317 µM) | 64.5 µg/mL (≈ 226 µM) | – | – | – | – |
| N=C(N)Nc1ccc2[nH]c(-c3ccccc3)nc2c1 | 4.07 µg/mL (≈ 16.2 µM) | 11.6 µg/mL (≈ 46.2 µM) | > 100 µg/mL | 61.2 µg/mL (≈ 244 µM) | > 100 µg/mL | – | – | – | – |
| Cc1ncsc1-c1nc2cc(NC(=N)N)ccc2[nH]1 | 3.03 µg/mL (≈ 11.1 µM) | 17.3 µg/mL (≈ 63.5 µM) | 93 µg/mL (≈ 341 µM) | 64 µg/mL (≈ 235 µM) | 46.8 µg/mL (≈ 172 µM) | – | – | – | – |
| N=C(N)Nc1ccc2[nH]c(-c3ccc4c(c3)Cc3ccccc3-4)nc2c1 | 0.168 µg/mL (≈ 0.495 µM) | 6.03 µg/mL (≈ 17.8 µM) | 43.6 µg/mL (≈ 128 µM) | 34.3 µg/mL (≈ 101 µM) | 40.3 µg/mL (≈ 119 µM) | – | – | – | – |
| N=C(N)Nc1ccc2[nH]c(-c3ccc4c(c3)OCCO4)nc2c1 | 0.82 µg/mL (≈ 2.65 µM) | 10.1 µg/mL (≈ 32.7 µM) | 73.5 µg/mL (≈ 238 µM) | 75.1 µg/mL (≈ 243 µM) | 56.2 µg/mL (≈ 182 µM) | – | – | – | – |
